Laboratory results as given in ChEMBL document CHEMBL1136753, “Optimization of 2-phenylaminoimidazo[4,5-h]isoquinolin-9-ones: orally active inhibitors of lck kinase” (J Med Chem, 2003).

What was measured:
Homo sapiens = species: Homo sapiens; test: Inhibition of IL-2 production in human whole blood; assay type: functional
tissue or blood = assay type: functional, tissue-based; settings: Homo sapiens
[1] = biological target: Tyrosine-protein kinase Lck (Homo sapiens, UniProt P06239); test: Inhibition of p56 Lck tyrosine kinase
Jurkat = test: Inhibition of Calcium release in jurkat cells; assay type: functional, cell-based; settings: Homo sapiens
Outline: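 Jurkat cells loaded with Fluo-3, washed in HBSS with 1 mM CaCl₂, 1 mM MgCl₂, 10 mM HEPES, 2 mM probenecid, 1% FBS, pH 7.4. Final 3 × 10⁵ cells/mL. Compound added for 15 min at room temperature, then anti-CD3 (clone X35, final 0.25 µg/mL). FLIPR fluorescence followed for 13 min. Peak minus baseline plotted against concentration gives EC₅₀. Mean of two or more experiments in duplicate ± SD.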

Tyrosine-protein kinase Lck, sequence (P06239 whole entry): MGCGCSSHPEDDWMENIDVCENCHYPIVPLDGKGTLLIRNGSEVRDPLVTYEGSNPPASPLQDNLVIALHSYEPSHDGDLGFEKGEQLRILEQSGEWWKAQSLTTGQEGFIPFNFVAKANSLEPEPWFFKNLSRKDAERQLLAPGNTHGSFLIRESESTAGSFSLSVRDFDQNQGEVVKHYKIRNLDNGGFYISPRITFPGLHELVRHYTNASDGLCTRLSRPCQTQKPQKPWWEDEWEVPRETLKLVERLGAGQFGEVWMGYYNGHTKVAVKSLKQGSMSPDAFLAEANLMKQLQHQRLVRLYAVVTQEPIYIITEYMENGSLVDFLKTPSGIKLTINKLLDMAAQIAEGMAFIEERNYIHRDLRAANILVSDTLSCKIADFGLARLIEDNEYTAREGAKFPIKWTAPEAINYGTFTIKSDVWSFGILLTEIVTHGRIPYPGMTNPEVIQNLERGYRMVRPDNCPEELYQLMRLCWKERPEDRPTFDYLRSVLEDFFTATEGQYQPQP

SMILES | EC50 (Homo sapiens) | EC50 (tissue or blood) | IC50 [1] | EC50 (Jurkat)
Cc1c(/C=C/CN)nc(O)c2c1ccc1nc(Nc3c(Cl)cccc3Cl)n(C)c12 | 3300 nM | 920 nM | 2 nM | 21 nM
Cc1nc(O)c2c(ccc3nc(Nc4c(Cl)cccc4Cl)n(C)c32)c1CCC(=O)N1CCOCC1 | – | – | 120 nM | 270 nM
COc1ccc(CNCc2cc3c(C)c(C)nc(O)c3c3c2nc(Nc2c(Cl)cccc2Cl)n3C)cc1 | – | – | 180 nM | 500 nM
COC(=O)CCc1nc(O)c2c(ccc3nc(Nc4c(Cl)cccc4Cl)n(C)c32)c1C | – | – | 360 nM | 230 nM
Cc1nc(O)c2c(cc(-c3ccc(F)nc3F)c3nc(Nc4c(Cl)cccc4Cl)n(C)c32)c1C | – | – | 50 nM | 370 nM
Cc1nc(O)c2c(ccc3[nH]c(Nc4c(Cl)cccc4Cl)nc32)c1C | – | – | 110 nM | 180 nM
Cc1c(/C=C/CN(C)Cc2ccccc2)nc(O)c2c1ccc1nc(Nc3c(Cl)cccc3Cl)n(C)c12 | – | – | 10 nM | 200 nM
Cc1nc(O)c2c(ccc3nc(Nc4c(Cl)cccc4Cl)n(C)c32)c1CC(=O)N1CCOCC1 | – | – | 120 nM | 660 nM
CCNC(=O)Cc1c(C)nc(O)c2c1ccc1nc(Nc3c(Cl)cccc3Cl)n(C)c12 | – | – | 460 nM | 600 nM
COC(=O)/C=C/c1nc(O)c2c(ccc3nc(Nc4c(Cl)cccc4Cl)n(C)c32)c1C | – | – | 86 nM | 70 nM
C=Cc1nc(O)c2c(ccc3nc(Nc4c(Cl)cccc4Cl)n(C)c32)c1C | 12000 nM | 900 nM | 45 nM | 20 nM
CCOC(=O)Cc1c(C)nc(O)c2c1ccc1nc(Nc3c(Cl)cccc3Cl)n(C)c12 | – | – | 700 nM | 140 nM
Cc1nc(O)c2c(ccc3nc(Nc4c(Cl)cccc4Cl)n(C)c32)c1CC(=O)N1CCCC1 | – | – | 740 nM | 270 nM
CCn1c(Nc2c(Cl)cccc2Cl)nc2ccc3c(C)c(C)nc(O)c3c21 | – | – | > 2500 nM | –
COC(=O)c1c(C)nc(O)c2c1ccc1nc(Nc3c(Cl)cccc3Cl)n(C)c12 | – | – | 87 nM | 90 nM
Cc1nc(O)c2c(cc(CNCCO)c3nc(Nc4c(Cl)cccc4Cl)n(C)c32)c1C | – | – | 26 nM | 120 nM
Cc1c(/C=C/CN2CCOCC2)nc(O)c2c1ccc1nc(Nc3c(Cl)cccc3Cl)n(C)c12 | – | 170 nM | 4 nM | 30 nM
